The results in this text go back to ChEMBL document CHEMBL1126128, “Nonprostanoid prostacyclin mimetics. 3. Structural variations of the diphenyl heterocycle moiety” (J Med Chem, 1992).

SMILES strings stand for the structures.

What all share (assay type): functional
The nature of test [1]: Compound was tested for inhibition of ADP-induced aggregation of blood platelets in human platelet rich plasma at >32 uM concentration. The gist of the method:
(§1)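 Human platelet-rich plasma with aggregation triggered by ADP and followed by aggregometry. Each test acid was run at one stated upper concentration, and the read-out is percent inhibition of aggregation at that concentration. Each value is from a single experiment or is the mean of duplicate determinations.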

The nature of test [2]: Inhibition of ADP-induced aggregation of human blood platelets in plasma. Conditions: Homo sapiens, Plasma.
Test [3] can be described thus: Compound was tested for inhibition of ADP-induced aggregation of blood platelets in human platelet rich plasma at >84 uM concentration. The gist of the method: as §1
Test [4] can be described thus: Compound was tested for inhibition of ADP-induced aggregation of blood platelets in human platelet rich plasma at >82 uM concentration. The gist of the method: as §1

As a reminder, the Inhibition is the relative decrease from the control value, in per cent. Usually IC50 stands for the concentration that gives 50% inhibition. A low value points to greater potency. As for `O=C(O)CCCCOc1cccc(-n2cnc(-c3ccccc3)c2-c2ccccc2)c1`, the Inhibition in test [1] amounted to 23%. The IC50 in test [2] is over 32 µM.

On to `O=C(O)COc1ccc(-n2cnc(-c3ccccc3)c2-c2ccccc2)cc1`, for which the Inhibition in test [3] is listed as 23%. In addition, the IC50 in test [2] is over 84 µM.

Take `O=C(O)COc1cccc(-n2cnc(-c3ccccc3)c2-c2ccccc2)c1`: the Inhibition in test [4] was found to be 18%. Also, the IC50 in test [2] is over 82 µM.
